In series [1] the target is T1, Solute carrier family 2, facilitated glucose transporter member 2 (Homo sapiens, UniProt P11168).
T1 sequence (P11168 whole entry): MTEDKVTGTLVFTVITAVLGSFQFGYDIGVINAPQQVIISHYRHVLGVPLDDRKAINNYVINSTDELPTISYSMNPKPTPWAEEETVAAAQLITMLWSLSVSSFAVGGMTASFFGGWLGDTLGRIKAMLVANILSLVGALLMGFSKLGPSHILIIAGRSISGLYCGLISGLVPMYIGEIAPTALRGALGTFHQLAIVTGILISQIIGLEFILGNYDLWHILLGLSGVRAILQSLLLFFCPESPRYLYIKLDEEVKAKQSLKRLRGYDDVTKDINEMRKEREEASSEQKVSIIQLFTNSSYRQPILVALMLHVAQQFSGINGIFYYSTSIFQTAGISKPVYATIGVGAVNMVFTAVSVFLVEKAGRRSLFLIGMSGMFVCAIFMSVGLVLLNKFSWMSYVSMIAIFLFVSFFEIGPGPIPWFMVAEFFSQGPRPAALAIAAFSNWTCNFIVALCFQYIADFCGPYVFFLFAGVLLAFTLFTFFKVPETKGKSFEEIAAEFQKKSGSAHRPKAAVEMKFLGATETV
Put plainly: Inhibition of human GLUT2 expressed in CHO cells assessed as reduction in fructose uptake by measuring decrease in ATP production incubated for 15 mins in presence of oxidative phosphorylation inhibitor rotenone by CellTiter-Glo Luminescent Cell Viability Assay. It is filed as cell-based. (In ATP-based viability assays light output follows the ATP content of the culture.)

The nature of series [2]: Dose normalized Cmax in Beagle dog at 0.2 mg/kg, po. As to conditions: in vivo. It is filed as ADME, organism-based, Canis lupus familiaris.
The nature of series [3]: Clearance in human hepatocytes. It is filed as ADME, cell-based, Hepatocyte.
Series [4] is described as follows: Stability in dog liver microsomes assessed as maximum bioavailability. As to conditions: read-out: Fmax. It is filed as ADME, Canis lupus familiaris, Microsome. (In general: Microsomes from liver hold many membrane-bound enzymes, among them those of drug oxidation.)
Series [5] has as its target T2, Solute carrier family 2, facilitated glucose transporter member 4 (Homo sapiens, UniProt P14672).
T2 sequence (P14672 whole entry): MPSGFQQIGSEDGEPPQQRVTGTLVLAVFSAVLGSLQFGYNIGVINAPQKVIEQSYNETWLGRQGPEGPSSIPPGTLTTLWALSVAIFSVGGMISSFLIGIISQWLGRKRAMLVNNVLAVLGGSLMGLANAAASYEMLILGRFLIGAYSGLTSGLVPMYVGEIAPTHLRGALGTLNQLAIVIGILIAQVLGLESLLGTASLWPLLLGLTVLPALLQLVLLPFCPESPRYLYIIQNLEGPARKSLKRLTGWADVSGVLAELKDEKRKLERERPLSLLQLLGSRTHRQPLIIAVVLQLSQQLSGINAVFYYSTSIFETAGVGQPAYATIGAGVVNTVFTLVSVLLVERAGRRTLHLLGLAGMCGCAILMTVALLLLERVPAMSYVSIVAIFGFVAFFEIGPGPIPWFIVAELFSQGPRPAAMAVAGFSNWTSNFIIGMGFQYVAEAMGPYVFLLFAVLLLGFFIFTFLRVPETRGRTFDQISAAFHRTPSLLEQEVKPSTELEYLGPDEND
Put plainly: Inhibition of human GLUT4 expressed in CHO cells assessed as reduction in glucose uptake by measuring decrease in ATP production preincubated for 20 mins followed by glucose addition and measured after 15 mins in presence of oxidative phosphorylation inhibitor rotenone by CellTiter-Glo Luminescent Cell Viability Assay. It is filed as cell-based.

Series [6] can be described thus: Stability in human hepatocytes assessed as maximum bioavailability. The conditions noted are these: read-out: Fmax. It is filed as ADME, Hepatocyte.
A short description of series [7]: Stability in human liver microsomes assessed as maximum bioavailability. It is filed as ADME, Microsome. As to conditions: read-out: Fmax.
A short description of series [8]: Stability in mouse liver microsomes assessed as maximum bioavailability. It is filed as ADME, Microsome. As to conditions: read-out: Fmax.
A short description of series [9]: Clearance in human liver microsomes. It is filed as ADME, Microsome.
Series [10] can be described thus: Stability in dog liver microsomes. It is filed as ADME, Canis lupus familiaris, Microsome.
Series [11] can be described thus: Volume of distribution at steady state in Beagle dog at 0.1 mg/kg, iv. As to conditions: in vivo. It is filed as ADME, organism-based, Canis lupus familiaris. The method in brief: (§1)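 Single intravenous dose: 0.3 mg kg⁻¹ in male Wistar rats; 0.1 mg kg⁻¹ in female Beagle dogs. Plasma pharmacokinetics gave steady-state volume of distribution.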
Series [12] in a line: Clearance in dog hepatocytes. It is filed as ADME, cell-based, Canis lupus familiaris, Hepatocyte.
A short description of series [13]: Stability in monkey liver microsomes assessed as maximum bioavailability. It is filed as ADME, Macaca mulatta, Microsome. The conditions noted are these: rhesus monkey, read-out: Fmax.
A short description of series [14]: Stability in rat liver microsomes assessed as maximum bioavailability. It is filed as ADME, Microsome. The conditions noted are these: read-out: Fmax.
The nature of series [15]: Volume of distribution at steady state in Wistar rat at 0.3 mg/kg, iv. It is filed as ADME, organism-based. As to conditions: in vivo. The method in brief:
as §1

The nature of series [16]: Stability in rat hepatocytes assessed as maximum bioavailability. It is filed as ADME, Hepatocyte. As to conditions: read-out: Fmax.
A short description of series [17]: Stability in monkey hepatocytes assessed as maximum bioavailability. It is filed as ADME, Macaca mulatta, Hepatocyte. The conditions noted are these: rhesus monkey, read-out: Fmax.
A short description of series [18]: Clearance in monkey liver microsomes. It is filed as ADME, Macaca mulatta, Microsome. As to conditions: rhesus monkey.
Series [19] is described as follows: Clearance in monkey hepatocytes. It is filed as ADME, cell-based, Macaca mulatta, Hepatocyte. The conditions noted are these: rhesus monkey.
Series [20] can be described thus: Clearance in rat hepatocytes. It is filed as ADME, cell-based, Hepatocyte.
Series [21] in a line: Stability in dog hepatocytes assessed as maximum bioavailability. It is filed as ADME, Canis lupus familiaris, Hepatocyte. As to conditions: read-out: Fmax.
Series [22] can be described thus: Apparent permeability across apical to basolateral side in human Caco-2 cells at 2 uM measured after 2 hrs. It is filed as ADME, cell-based. The conditions noted are these: caco-2, 2 h. The method in brief: (§2)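 Bidirectional Caco-2 transport at 2 μm over 2 h, apical→basolateral and basolateral→apical. Apparent permeability (P_app) is taken from compound transport. Efflux ratio is P_app B→A divided by P_app A→B.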

Series [23] in a line: Clearance in mouse liver microsomes. It is filed as ADME, Microsome.
The nature of series [24]: Clearance in dog liver microsomes. It is filed as ADME, Canis lupus familiaris, Microsome.
Series [25] addresses T3, Solute carrier family 2, facilitated glucose transporter member 1 (Homo sapiens, UniProt P11166).
T3 sequence (P11166 whole entry): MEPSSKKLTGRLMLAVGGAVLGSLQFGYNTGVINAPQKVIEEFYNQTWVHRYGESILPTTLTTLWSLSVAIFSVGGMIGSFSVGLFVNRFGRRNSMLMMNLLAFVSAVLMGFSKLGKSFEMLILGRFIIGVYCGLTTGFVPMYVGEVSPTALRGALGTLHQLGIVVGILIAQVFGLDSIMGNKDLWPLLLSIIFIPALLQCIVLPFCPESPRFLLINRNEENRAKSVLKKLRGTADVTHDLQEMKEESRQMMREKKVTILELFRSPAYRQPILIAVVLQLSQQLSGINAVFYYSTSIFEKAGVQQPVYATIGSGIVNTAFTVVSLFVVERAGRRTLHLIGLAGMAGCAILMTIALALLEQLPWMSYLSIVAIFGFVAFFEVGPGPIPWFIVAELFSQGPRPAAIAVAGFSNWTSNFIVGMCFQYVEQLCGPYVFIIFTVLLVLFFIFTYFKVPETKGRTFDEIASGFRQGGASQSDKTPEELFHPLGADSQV
The series is described as follows: Inhibition of human GLUT1 expressed in human DLD-1 cells assessed as reduction in glucose uptake by measuring decrease in ATP production incubated for 15 mins in presence of oxidative phosphorylation inhibitor rotenone by CellTiter-Glo Luminescent Cell Viability Assay. It is filed as cell-based.

Series [26] is described as follows: Clearance in rat liver microsomes. It is filed as ADME, Microsome.
Series [27] in a line: Efflux ratio of apparent permeability across basolateral to apical side over apical to basolateral side in human Caco-2 cells at 2 uM measured after 2 hrs. As to conditions: caco-2, 2 h. It is filed as ADME, cell-based. The procedure, abridged: as §2
Series [28] concerns the target T4, Solute carrier family 2, facilitated glucose transporter member 3 (Homo sapiens, UniProt P11169).
T4 sequence (P11169 whole entry): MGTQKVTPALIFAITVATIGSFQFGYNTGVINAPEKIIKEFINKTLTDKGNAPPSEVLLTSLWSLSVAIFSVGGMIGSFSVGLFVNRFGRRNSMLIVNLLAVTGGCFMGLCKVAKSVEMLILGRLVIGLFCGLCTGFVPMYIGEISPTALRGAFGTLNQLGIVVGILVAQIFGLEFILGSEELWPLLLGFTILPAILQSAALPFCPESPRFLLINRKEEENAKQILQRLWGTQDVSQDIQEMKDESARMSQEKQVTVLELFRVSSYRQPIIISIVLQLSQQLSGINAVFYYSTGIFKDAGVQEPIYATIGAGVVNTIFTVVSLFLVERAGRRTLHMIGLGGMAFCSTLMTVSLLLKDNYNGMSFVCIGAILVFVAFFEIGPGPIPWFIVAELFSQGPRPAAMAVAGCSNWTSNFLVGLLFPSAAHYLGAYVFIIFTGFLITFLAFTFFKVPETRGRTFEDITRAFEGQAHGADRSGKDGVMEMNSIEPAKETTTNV
The series is described as follows: Inhibition of human GLUT3 expressed in human GLUT1-/- DLD-1 cells assessed as reduction in glucose uptake by measuring decrease in ATP production incubated for 15 mins in presence of oxidative phosphorylation inhibitor rotenone by CellTiter-Glo Luminescent Cell Viability Assay. It is filed as cell-based.

pIC50: −log10 of the molar value.

As a reminder, the pIC50 is −log10 of the IC50, conventionally taken in molar units. Turning to `C=C1[C@@H](C)[C@H]2[C@H](Cc3ccccc3)NC(=O)[C@]23OC(=O)/C=C/[C@H](O)CCC[C@@H](C)C/C=C/[C@H]3[C@@H]1O` [CYTOCHALASIN B], in series [1], the pIC50 was 5.55.

With `Cc1nn(CC2CCOCC2)c(C)c1NC(=O)c1cc(C(F)(F)F)nc2ccc(Br)cc12`, the pIC50 in [1] is 5.07.

As a reminder, the Vdss is a proportionality between amount in the body and measured concentration, not a real space. Compound `Cc1c(NC(=O)c2cc(C(N)=O)nc3cc(F)ccc23)c(C(F)(F)F)nn1Cc1ccc(C#N)cc1` [BAY-876] had a Cmax/dose in series [2] of 0.93 kg/L. The CLH in [3] amounted to 6.17 mL/min/kg; in series [12], 3.3 mL/min/kg; in [18] it was 12.7 mL/min/kg; in series [19] it was 23.3 mL/min/kg. Moreover, the Fh in series [4] amounted to 100%; in [6] it was 72%; in [7] it was 76%; in series [8], 94%; in series [13], 70%; in series [14] it was 74%. Further, the Fh came to 89% in series [16], 46% in series [17] and 90% in series [21]. Further, in series [5], the pIC50 was 6.54. The figures for the CLhep predicted in [9] and in series [20] were 5.33 mL/min/kg and 7.67 mL/min/kg, respectively. For the same compound, the Stability entry in [10] was “Stable”. Further, the Vdss in series [11] amounted to 1 L/kg; in series [15], 0.79 L/kg.

One may read the Papp as a coefficient for how fast a substance crosses the barrier. Consider `Cc1c(NC(=O)c2cc(C(F)(F)F)nc3ccc(Br)cc23)c(C(F)(F)F)nn1Cc1ccc(F)cc1`, for which the Fh in [8] was determined as 59%. Besides, the Papp in series [22] turned out to be 0.35 ×10⁻⁶ cm/s. For the same compound, the values for the CLhep predicted in series [23] and in [20] were 36.7 mL/min/kg and 43.3 mL/min/kg, respectively.

Turning to `Cc1c(NC(=O)c2cc(C(N)=O)nc3cc(F)ccc23)c(C(F)(F)F)nn1Cc1ccc(C(C)(C)C)cc1` [BAY-588], the pIC50 was under 5.00 in series [1] and 6.30 in series [5].

Regarding `Cc1c(NC(=O)c2cc(C(N)=O)nc3cc(F)ccc23)c(C(F)(F)F)nn1Cc1ccc(C#N)cn1`, the CLH in series [3] is 0.5 mL/min/kg; in series [24], 0.017 mL/min/kg; in series [12], 0.017 mL/min/kg; in series [18], 6.7 mL/min/kg; in series [19], 5.33 mL/min/kg; in series [26], 6.17 mL/min/kg. The Fh stood at 100% in series [4]; 98% in series [6]; 86% in [7]; 93% in [8]; 84% in series [13]; 91% in [14]. In addition, the Fh in [16] is 99%; in series [17] it was 88%; in series [21], 100%. For the same compound, the pIC50 was 6.21 in [5] and 8.40 in series [25]. Also, the CLhep predicted is 3.17 mL/min/kg in series [9], 6 mL/min/kg in [23] and 0.667 mL/min/kg in series [20]. Besides, the Papp in series [22] amounted to 1.6 ×10⁻⁶ cm/s.

As to `Cc1c(NC(=O)c2cc(C(N)=O)nc3ccccc23)c(C(F)(F)F)nn1Cc1ccc(C#N)cc1`, the pIC50 was 4.16 in series [1], 6.77 in [5], 8.22 in series [25] and 6.24 in series [28]. Moreover, the CLH in [24] is 1 mL/min/kg; in series [12], 1.83 mL/min/kg. Further, the Fh in series [4] is 97%; in [7] it was 84%; in series [8] it was 74%; in series [21], 95%. Moreover, the Ratio in series [27] is on record as 3.7. The CLhep predicted in series [9] was 3.5 mL/min/kg; in [23], 23.3 mL/min/kg; in [20], 30 mL/min/kg.

The values are drawn from ChEMBL document CHEMBL5653626 (ChemMedChem, 2016).
